STAT1 blocker = reduces IFN-gamma driven STAT1 reporter signal | NIH 3T3 STAT1-luciferase reporter, luminescence | inhibition, % at 5.5 µM | 0.35% of 200,000 active;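 active = inhibition above a set limit, the mean inhibition across all tested compounds plus 3 SD, cut at about 34% in these data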;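 also: 0% = IFN-gamma with DMSO and 100% = IFN-gamma with 300 µM nifuroxazide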
STAT1 act = activators of IFN-gamma induced STAT1 signaling; NIH 3T3 STAT1-luciferase reporter, luminescence; 100% = IFN-gamma alone, no compound; activation (% of control), % at 5.5 µM; 2.6% of 200,000 active; AID 932;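 active = activation above the screen-wide mean activation plus 3 SD, cut at about 130% in these data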;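 also: raw ratio to IFN-gamma control signal so 100% means no change and 0% no light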
APP 5'UTR act = APP 5'UTR luciferase reporter activation; SH-SY5Y APP 5'UTR luciferase reporter, luminescence; zero percent = DMSO vehicle wells; activation, % at 2 µM; 1% of 190,000 active; AID 1276;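 active = activation above a set limit, based on mean plus 3 SD of controls, cut at about 140% in these data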
NF-kB neuron act = raises NF-kB expression in human neuronal cells; NF-kB reporter expression; hits give high values; fold change at 12.5 µM; 1.6% of 190,000 active; in the data active = fold change above about 3.3
Pf gametocyte = inhibitors of late stage P. falciparum gametocyte viability | P. falciparum stage V gametocytes, ATP luminescence, 24 h | inhibition, % at 10.9 µM | 0.065% of 150,000 active | AID 743093;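 active = inhibition above the mean plus 3 SD of compounds within the control limits, set per campaign, cut at about 38% in these data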;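 also: 0% = DMSO wells and 100% = medium only without gametocytes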
STAT3 activator = increases IL-6 driven STAT3 reporter signal. U3A cells, IL-6 STAT3-luciferase reporter, luminescence; 100% = signal with IL-6 EC80 alone. activation (% of control), % at 5.6 µM. 0.91% of 190,000 active. AID 871;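 active = activation above the screen-wide mean of compound activation plus 3 SD, cut at about 130% in these data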;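 also: 0% = background luminescence of wells with medium and substrate only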
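Material: STAT1-lacking human U3A cells, STAT3 luciferase reporter | Benchmarks: IL-6-only wells as 100% reference | Probe or stimulus: IL-6 (33 ng/mL) | Timing: Compound 1 h, then IL-6 6 h at 37 °C | Detection: Luminescence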
* = called active by the depositor; / = no result given. Shown are actives, neighbours in structure and some others; about 3.9% of the full set was active somewhere.

SMILES	STAT1 blocker	STAT1 act	APP 5'UTR act	NF-kB neuron act	Pf gametocyte	STAT3 activator
COC(=O)C(O)(NC(=O)OCc1ccccc1)C(F)(F)F (stereo not given)	12.0	89.8	-13.3	1.19	/	96.4
CCOC(=O)c1cc(-c2ccccc2)sc1N	-38.2	135.1*	27.6	2.42	-7.9	101.1
CCOC(=O)c1cc(-c2ccccc2)sc1NC(=O)CC	1.9	98.3	-14.5	1.18	7.2	94.0
Nc1nc(Nc2ccc(Cl)cc2)nc2ccccc12	23.8	78.2	114.6	5.98*	-2.9	49.5
COc1cc(CNC(=O)c2cccc(COc3ccc(Cl)cc3)c2)cc(OC)c1	-7.9	107.2	138.9*	1.86	/	82.7
Cc1cc(N2CCC(C)CC2)n2ncc(-c3ccccc3)c2n1	-35.2	131.9*	193.9*	0.8	/	79.1
Cc1ccc(C2CC(c3ccccc3)=NN2C(=O)CSc2nnc(-c3ccncc3)n2C)o1 (stereo not given)	13.6	87.8	-3.8	0.94	-18.1	84.4
COc1ccc(CCn2c(=S)[nH]c3ccc(N4CCOCC4)cc3c2=O)cc1OC	-20.1	118.1	-12.8	0.8	23.1	89.0
CCOC(=O)C1(CC/C(C)=N\NC(N)=O)CC(C)(C)OC1=O (stereo not given)	11.5	89.9	3.5	1.12	19.2	79.9
Cn1c(N=Nc2ccccc2)nc2ccccc21	-34.3	131.0*	179.5*	3.63*	6.0	57.9
CN(C(=O)CCCN1C(=O)c2cccc3cccc(c23)C1=O)c1ccccc1	2.0	98.2	21.8	1.05	-7.6	101.2
Cc1nc2sc(-c3ccccc3)nn2c(=O)c1Br	-51.2	146.7*	112.1	4.55*	-0.1	91.4
CCOC(=O)c1sc(NC(=O)CSc2nc(-c3ccco3)cc(C(F)(F)F)n2)c(C(=O)OC(C)C)c1C	5.1	91.2	-3.4	/	/	94.6
COc1ccc(-c2noc(-c3ccc(Cl)cc3[N+](=O)[O-])n2)cc1OC	-3.4	103.0	42.1	1.92	/	95.0
C/C(=N\Nc1nc2ccccc2s1)c1ccc2c(c1)OCO2	-23.3	120.8	46.6	3.37*	/	100.9
O=C(OCC(=O)c1c[nH]c2ccccc12)c1ccc([N+](=O)[O-])s1	12.8	87.0	1.6	/	-7.9	135.2*
COc1ccc(C(=O)COC(=O)c2ccc(N(C)C)cc2)cc1	-15.6	112.8	12.5	1.06	6.5	97.9
Clc1nc(-c2ccccc2)cc(-c2ccc(Br)cc2)n1	13.5	87.9	-6.0	/	/	137.8*
COc1ccc(NC(=O)NCCC2=CCCCC2)cc1	-31.1	128.6*	53.4	2.88	5.8	105.6
CN1C[C@@H]2C(c3ccc(C(F)(F)F)cc3)C3(c4cccnc4)CC2(C3)[C@H]1c1ccccc1 (stereo not given in full)	/	/	/	/	3.1	/
O=C1Nc2ccccc2Nc2ncccc21	6.1	94.6	0.9	1.16	/	94.9
CCN(CCC(=O)Nc1cc(OC)ccc1OC)Cc1ccccc1	/	/	/	/	23.3	/
CSCC[C@H](NC(=O)Nc1cccc(Br)c1)C(=O)O	/	/	/	/	-15.7	/
CC(C)=Cc1oc2ccc([N+](=O)[O-])cc2c1N1CC(C)OC(C)C1 (stereo not given)	-8.5	106.8	-3.0	1.39	-19.3	105.8
CCCc1nc2sc3ccccc3c(=O)c2c(=O)n1Cc1ccco1	4.3	96.0	1.2	0.93	-3.6	147.4*
SMILES	STAT1 blocker	STAT1 act	APP 5'UTR act	NF-kB neuron act	Pf gametocyte	STAT3 activator
Cc1ccccc1-n1c(C)nnc1SCc1cc(=O)oc2ccc3ccccc3c12	12.5	88.9	-10.8	0.7	2.3	101.6
O=C(COc1ccccc1-c1ccccc1)NNC(=O)NC1CCCCC1	6.6	94.3	4.6	/	1.9	97.7
CCCOc1ccc(C(=O)N2CCN(Cc3ccc4c(c3)OCO4)CC2)cc1	/	/	/	/	6.3	/
CNC(=O)NC(=O)C(C)OC(=O)c1c2c(nc3ccccc13)/C(=C/c1cccs1)CC2 (stereo not given)	-32.3	129.5*	17.9	1.15	3.0	94.4
CC1(C(=O)OCC(=O)c2c[nH]c3ccccc23)CC1(Cl)Cl (stereo not given)	-41.0	137.7*	144.6*	2.33	/	115.2
O=c1cc[nH]c2c1ccc1cccnc12	/	/	/	/	-21.6	/
CN(C)c1ccc(/C=N/NC(=O)CN2CCCCC2)cc1Br	/	/	/	/	11.1	/
O=C(O)c1ccccc1C(=O)NC1Cc2ccccc2C1	/	/	/	/	24.3	/
